Laboratory results as given in ChEMBL document CHEMBL4673376 (Bioorg Med Chem Lett, 2021).
pIC50, pKi: −log10 of the molar value.

How the values were obtained:
[1] = Inhibition of rat intestinal sucrase; format: tissue-based, Intestine
Method in brief: (§1)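 Enzyme preparations came from small intestine tissue (rat or human, as the line states). Inhibition is reported as IC50.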

Maltase-glucoamylase [2] = molecular target: T1, Maltase-glucoamylase (Homo sapiens, UniProt O43451); experiment: Inhibition of human intestinal maltase; format: tissue-based, Intestine; method in brief: as §1
T1 sequence (O43451 whole entry): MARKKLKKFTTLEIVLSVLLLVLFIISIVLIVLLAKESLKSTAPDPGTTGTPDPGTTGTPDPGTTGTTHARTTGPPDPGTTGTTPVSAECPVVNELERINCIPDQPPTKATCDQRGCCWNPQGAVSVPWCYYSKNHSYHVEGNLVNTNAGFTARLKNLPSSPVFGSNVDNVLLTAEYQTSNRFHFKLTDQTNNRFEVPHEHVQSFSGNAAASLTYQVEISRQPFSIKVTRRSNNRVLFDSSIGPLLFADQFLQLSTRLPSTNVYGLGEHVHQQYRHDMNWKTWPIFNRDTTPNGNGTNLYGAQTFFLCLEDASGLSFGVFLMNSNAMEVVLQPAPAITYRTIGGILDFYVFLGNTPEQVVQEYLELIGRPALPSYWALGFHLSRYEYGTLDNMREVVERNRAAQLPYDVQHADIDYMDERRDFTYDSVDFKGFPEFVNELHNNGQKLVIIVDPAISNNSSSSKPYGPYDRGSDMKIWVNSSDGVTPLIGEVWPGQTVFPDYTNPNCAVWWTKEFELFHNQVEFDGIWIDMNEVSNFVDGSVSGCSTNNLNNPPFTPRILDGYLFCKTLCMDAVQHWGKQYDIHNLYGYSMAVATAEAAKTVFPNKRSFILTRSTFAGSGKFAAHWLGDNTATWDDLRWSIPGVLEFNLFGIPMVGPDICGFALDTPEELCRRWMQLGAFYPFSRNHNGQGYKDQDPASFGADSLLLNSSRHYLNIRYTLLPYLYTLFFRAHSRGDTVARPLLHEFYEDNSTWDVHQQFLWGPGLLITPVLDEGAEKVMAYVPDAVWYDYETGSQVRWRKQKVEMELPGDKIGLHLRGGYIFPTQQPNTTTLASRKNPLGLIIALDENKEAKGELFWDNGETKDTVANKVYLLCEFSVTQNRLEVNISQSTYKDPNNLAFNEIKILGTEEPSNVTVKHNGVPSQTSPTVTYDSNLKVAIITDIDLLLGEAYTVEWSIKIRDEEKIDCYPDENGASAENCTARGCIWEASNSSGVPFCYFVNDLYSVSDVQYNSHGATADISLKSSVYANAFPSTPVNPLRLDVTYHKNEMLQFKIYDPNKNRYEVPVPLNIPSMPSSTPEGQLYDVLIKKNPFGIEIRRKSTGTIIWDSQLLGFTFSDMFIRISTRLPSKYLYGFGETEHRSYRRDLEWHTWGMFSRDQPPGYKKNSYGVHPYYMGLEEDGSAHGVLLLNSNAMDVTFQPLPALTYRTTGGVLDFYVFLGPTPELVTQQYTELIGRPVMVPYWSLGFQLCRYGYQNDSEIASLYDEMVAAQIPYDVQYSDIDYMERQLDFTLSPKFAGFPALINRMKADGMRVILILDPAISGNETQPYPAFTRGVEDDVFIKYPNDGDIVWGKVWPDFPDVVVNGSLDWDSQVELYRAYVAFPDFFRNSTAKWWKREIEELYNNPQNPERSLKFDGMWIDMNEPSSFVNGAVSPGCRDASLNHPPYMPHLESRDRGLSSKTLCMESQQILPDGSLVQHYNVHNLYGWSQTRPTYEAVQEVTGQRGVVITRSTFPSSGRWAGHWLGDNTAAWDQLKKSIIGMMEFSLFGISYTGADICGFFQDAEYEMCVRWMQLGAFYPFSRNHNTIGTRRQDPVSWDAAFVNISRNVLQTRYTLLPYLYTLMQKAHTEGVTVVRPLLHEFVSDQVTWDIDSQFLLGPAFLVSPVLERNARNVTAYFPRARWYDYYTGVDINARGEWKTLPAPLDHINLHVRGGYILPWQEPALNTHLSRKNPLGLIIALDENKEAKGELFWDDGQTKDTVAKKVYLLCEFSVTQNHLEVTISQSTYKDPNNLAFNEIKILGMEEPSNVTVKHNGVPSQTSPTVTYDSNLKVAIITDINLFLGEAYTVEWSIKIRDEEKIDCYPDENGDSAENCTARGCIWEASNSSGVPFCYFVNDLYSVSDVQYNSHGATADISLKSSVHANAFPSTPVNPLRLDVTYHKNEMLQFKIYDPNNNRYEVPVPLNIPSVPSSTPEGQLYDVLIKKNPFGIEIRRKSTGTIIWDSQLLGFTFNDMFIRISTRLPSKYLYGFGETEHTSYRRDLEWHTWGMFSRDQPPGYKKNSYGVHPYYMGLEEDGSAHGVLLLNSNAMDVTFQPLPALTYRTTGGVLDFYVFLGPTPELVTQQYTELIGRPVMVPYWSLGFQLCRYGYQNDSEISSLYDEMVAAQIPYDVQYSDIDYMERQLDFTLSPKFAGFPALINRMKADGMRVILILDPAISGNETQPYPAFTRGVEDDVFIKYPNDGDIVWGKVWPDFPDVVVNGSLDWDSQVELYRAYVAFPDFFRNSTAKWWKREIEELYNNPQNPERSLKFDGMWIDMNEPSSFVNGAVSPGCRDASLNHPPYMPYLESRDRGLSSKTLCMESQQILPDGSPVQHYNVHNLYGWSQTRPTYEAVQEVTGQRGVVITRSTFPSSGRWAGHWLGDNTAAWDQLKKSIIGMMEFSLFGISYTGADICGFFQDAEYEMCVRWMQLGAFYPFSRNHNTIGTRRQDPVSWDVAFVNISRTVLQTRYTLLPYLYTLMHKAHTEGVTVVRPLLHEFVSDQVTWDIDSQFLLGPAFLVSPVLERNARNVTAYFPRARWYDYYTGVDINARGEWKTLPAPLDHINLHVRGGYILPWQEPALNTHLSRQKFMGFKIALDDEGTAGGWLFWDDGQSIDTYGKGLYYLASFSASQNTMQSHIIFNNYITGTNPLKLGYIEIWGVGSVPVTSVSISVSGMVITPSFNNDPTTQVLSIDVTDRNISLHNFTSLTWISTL

[3] = Inhibition of rat intestinal isomaltase; format: tissue-based, Intestine; method in brief: as §1
[4] = Inhibition of rat intestinal maltase; format: tissue-based, Intestine; method in brief: as §1
[5] = Inhibition of rat intestinal maltase using maltose as substrate incubated for 30 mins and immediately heated for 2 mins by glucose oxidase method; format: tissue-based, Intestine; method in brief: as §1
[6] = Inhibition of rat intestinal sucrase using sucrose as substrate incubated for 30 mins and immediately heated for 2 mins by glucose oxidase method; format: tissue-based, Intestine; method in brief: as §1
[7] = Inhibition of rat intestinal isomaltase using isomaltose as substrate incubated for 30 mins and immediately heated for 2 mins by glucose oxidase method; format: tissue-based, Intestine; method in brief: as §1
Maltase-glucoamylase [8] = molecular target: T1, Maltase-glucoamylase; experiment: Inhibition of recombinant human maltase-glucoamylase using p-nitrophenyl-alpha-D-glucopyranoside as substrate incubated for 35 mins by microtiter plate reader analysis
Maltase-glucoamylase [9] = molecular target: T1, Maltase-glucoamylase; experiment: Inhibition of human intestinal maltase using maltose as substrate incubated for 30 mins and immediately heated for 2 mins by glucose oxidase method; format: tissue-based, Intestine; method in brief: as §1

pIC50 [1] | pIC50 (Maltase-glucoamylase [2]) | pIC50 [3] | pIC50 [4] | pIC50 [5] | pIC50 [6] | pIC50 [7] | pKi (Maltase-glucoamylase [8]) | pIC50 (Maltase-glucoamylase [9]) | Structure (SMILES)
6.42 | 5.70 | 6.40 | 5.60 | – | – | – | – | – | CCCCCCCC[C@@H](O)[C@H](O)[C@H](O)C[S@+]1C[C@@H](O)[C@H](O)[C@H]1CO
6.77 | 5.82 | 5.36 | 5.20 | – | – | – | – | – | CCCCCCCCCC[C@@H](O)[C@H](OS(=O)(=O)[O-])[C@H](O)C[S@+]1C[C@@H](O)[C@H](O)[C@H]1CO
5.85 | 5.30 | 6.31 | 5.32 | – | – | – | – | – | CCC[C@@H](O)[C@H](O)[C@H](O)C[S@+]1C[C@@H](O)[C@H](O)[C@H]1CO
– | – | – | – | 5.28 | 5.80 | 5.89 | – | – | O=S(=O)([O-])O[C@@H](CO)[C@H](O)C[S@+]1C[C@@H](O)[C@H](O)[C@H]1CO [SALACINOL]
– | – | – | – | – | – | – | 5.22 | – | CCCCCCCCCCCCCC[S@+]1C[C@@H](O)[C@H](O)[C@H]1CO
– | – | – | – | – | – | – | 4.49 | – | CCCC[S+]1C[C@@H](O)[C@H](O)[C@H]1CO (single isomer, unassigned)
6.54 | 5.77 | 5.32 | 5.11 | – | – | – | – | – | CCCCCC[C@@H](O)[C@H](OS(=O)(=O)[O-])[C@H](O)C[S@+]1C[C@@H](O)[C@H](O)[C@H]1CO
6.14 | 5.32 | 5.54 | 5.27 | – | – | – | – | – | CCC[C@@H](O)[C@H](OS(=O)(=O)[O-])[C@H](O)C[S@+]1C[C@@H](O)[C@H](O)[C@H]1CO
5.82 | – | 3.19 | 5.77 | – | – | – | – | – | C[C@H]1O[C@H](O[C@H]2[C@H](O)[C@@H](O)[C@@H](O[C@H]3[C@H](O)[C@@H](O)C(O)O[C@@H]3CO)O[C@@H]2CO)[C@H](O)[C@@H](O)[C@@H]1N[C@H]1C=C(CO)[C@@H](O)[C@H](O)[C@H]1O (stereo partly specified) [ACARBOSE]
– | – | – | – | 5.10 | 5.89 | 6.52 | – | 5.05 | [O-][C@@H](CO)[C@H](O)C[S@+]1C[C@@H](O)[C@H](O)[C@H]1CO [NEOSALACINOL]
6.82 | 5.92 | 5.27 | 5.14 | – | – | – | – | – | CCCCCCCC[C@@H](O)[C@H](OS(=O)(=O)[O-])[C@H](O)C[S@+]1C[C@@H](O)[C@H](O)[C@H]1CO
